Compound activity from PubChem BioAssay.
Hits are enriched below; roughly 0.94% of the tested compounds scored in any of these assays.
Arr AP2 block – blocks beta-arrestin peptide binding to AP2 adaptin; inhibition, % at 10 µM; AID 504490; hit rate 0.31% among 340,000; FITC-arrestin peptide / GST-AP2 beads, flow cytometry; AP2 beta2 appendage carries R879A mutation;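 active = inhibition above a set limit, near 3 SD of compounds lacking own fluorescence, cut at about 54% in these data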;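 also: plate controls were DMSO wells for no effect and 5 µM unlabelled arrestin peptide for full effect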
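System: GST-AP2 R879A glutathione beads | Also added: FITC-arrestin peptide, 50 nM | Times: 12 min plus 1 h, RT | Signal: Bead flow cytometry, FITC channel | Buffer or medium: PBS with 0.05% Tween 20 and 0.1% BSA | Read-out basis: Percent drop in bead-associated FITC signal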
GC-A act – GC-A (human) enzyme activation; P16066; HEK293 GC-A cells, cGMP TR-FRET, EC30 ANP; 0% at EC30 ANP, 100% saturating ANP; activation, % at 10 µM; hit rate 0.14% among 370,000; AID 1671463; in the data active = activation above about 40%
GC-B act – GC-B (human) receptor activation | HEK293-GC-B cells, CNP EC30, cGMP TR-FRET; 0% at EC30 CNP, 100% saturating CNP | activation, % at 10 µM | hit rate 0.11% among 370,000 | AID 1920062;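 active = activation at 10 µM reaching about 35% in either raw or pattern-adjusted values, limit read from the data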
GalR3 antagonist – blocks the human galanin receptor 3 | HEK293 GalR3-CNG cAMP membrane potential fluorescence; galR3 body fused to GalR1 C-terminus | O60755 | hit rate 0.44% among 360,000 | inhibition, % at 3 µM;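 active = inhibition above the screen-wide average plus 3 SD, cut at about 13% in these data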;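 also: forskolin and galanin both at EC90 stimulate the cells; cAMP rise reported by CNG channel membrane potential dye signal; 0% = forskolin plus galanin with DMSO and 100% = forskolin alone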
Arr AP2 CP1 – inhibitors of human beta-arrestin and AP2 interaction | GST-AP2 beads, FITC arrestin peptide binding, flow cytometry; GST-fused beta2-adaptin appendage, R879A mutant | shares compounds with Arr AP2 block | hit rate 2% among 1,300 | inhibition, % at 10 µM;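 active = inhibition above a set limit, roughly 3 SD of non-fluorescent compound noise, cut at about 38% in these data; inactive = inhibition at or below that limit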;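 also: loss of bead fluorescence from 50 nM FITC arrestin peptide bound to appendage; 0% = negative control wells and 100% = excess unlabelled arrestin peptide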
GST GSH counter – disrupts GST binding to glutathione beads, arrestin-AP2 artifact; shares compounds with Arr AP2 block; GST-fluorescein binding to GSH beads, fluorescence, counter-screen; inhibition, % at 10 µM; hit rate 2% among 1,300; AID 588338;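 active = inhibition above 50%, about 3 SD of the inhibition seen with non-fluorescent compounds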;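 also: fluorescein maleimide labelled GST captured on 4 micron glutathione beads; higher means more loss of bead fluorescence from quenching or blocked binding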
Starred values were filed as active, the others as inactive; nt = no result shown.

SMILES | Arr AP2 block | GC-A act | GC-B act | GalR3 antagonist | Arr AP2 CP1 | GST GSH counter
CCc1ccc(C(=O)OCC(=O)c2c(N)n(CC(C)C)c(=O)n(C)c2=O)cc1 | -13.1 | -0.5 | -0.1 | -11.0 | -3.0 | -1.6
Cc1cccc(NC(=O)Nc2cnccn2)c1C | -4.7 | -2.1 | -1.2 | 2.1 | -7.6 | -4.7
CC(=O)c1ccc(S(=O)(=O)N2CCCC2)cc1 | 21.2 | 7.0 | 2.3 | -7.8 | nt | nt
CC(C)=CCc1c2c(c3occ(-c4ccc(O)c(O)c4)c(=O)c3c1O)C=CC(C)(C)O2 | 18.2 | -10.4 | -5.6 | -1.1 | nt | nt
CCCCCCCCN1C(=O)[C@@H](CC(=O)NCc2cccs2)C[C@@]2(C(=O)OC)C1=C[C@H](C1CCCC1)O[C@@H]2C | nt | -1.8 | 5.3 | -6.5 | nt | nt
COc1ccc(COc2cc(-c3cccc(OC)c3)nc3ccc(NC(=O)c4ccc(N(C)C)cc4)cc23)cc1 | 14.6 | nt | nt | nt | nt | nt
O=c1c2ccccc2cnn1Cc1n[nH]c(=S)n1-c1ccc(Cl)cc1 | 7.2 | 2.0 | -1.3 | -1.3 | nt | nt
CCOc1ccc(NC(=S)N2CCN(S(=O)(=O)c3ccc(C)cc3)CC2)cc1 | 5.9 | -0.2 | 4.3 | -1.8 | nt | nt
CCOC(=O)N1CCN(C(=O)CSCc2ccc(Cl)cc2)CC1 | -23.2 | 1.4 | 3.4 | -3.4 | nt | nt
NS(=O)(=O)c1ccc(NC(=O)/C=C/c2cn(-c3ccccc3)nc2-c2cccc(Cl)c2)cc1 | 58.4* | -7.4 | -5.9 | -7.5 | 0.8 | -6.6
CCOC(=O)N1CCN(C(=O)C[C@H]2C[C@@]3(C(=O)OC)C(=C[C@H](C(C)C)O[C@@H]3C3CC3)N(Cc3ccccc3)C2=O)CC1 | nt | -3.7 | 9.8 | -5.8 | nt | nt
COC(=O)c1nc2ccc(N3CCOCC3)cc2c(C)c1C(=O)OC | 57.3* | 7.9 | 0.1 | 4.0 | -1.1 | 4.8
CCN(CC(=O)Nc1ccc(NC(C)=O)cc1)C(=O)CCN1C(=O)c2cccc([N+](=O)[O-])c2C1=O | 63.9* | 4.7 | -2.6 | -2.2 | -2.9 | -6.0
Cc1ccc(Cl)cc1NC(=O)COC(=O)c1ccc(CN2CCCC2=O)cc1 | -5.4 | -2.5 | 5.5 | -4.5 | nt | nt
Cc1ccc(N=Nc2ccc(O)c(P(=O)(c3ccccc3)c3ccccc3)c2)cc1 | -8.6 | 49.8* | -3.7 | -1.4 | nt | nt
COc1ccc(OCCC(=O)Nc2nccs2)cc1 | 54.3* | 3.4 | 1.5 | 1.7 | -3.9 | 0.6
COc1cc(NC(=O)c2cc(Cl)ccc2Cl)ccc1-c1cc2ccccc2oc1=O | 13.4 | 3.3 | 4.4 | -9.1 | nt | nt
COc1ccc(C(=O)OCC(=O)c2c(N)n(C)c(=O)n(C)c2=O)c(OC)c1OC | 19.6 | 6.7 | 3.0 | -3.5 | -0.2 | -1.9
O=C1CCCC(O)=C1C(C#Cc1ccccc1)C1=C(O)CCCC1=O | 17.0 | nt | nt | nt | nt | nt
COc1ccc(OCC(=O)Nc2nccs2)cc1 | -38.3 | 2.8 | 4.4 | -0.4 | nt | nt
CC(C)(C)c1ccc(C(=O)NCC(=O)NNC(=O)c2ccccc2O)cc1 | 77.2* | -3.6 | 2.8 | -6.2 | -9.2 | 3.9
COc1cc(C2Nc3cccc4cccc(c34)N2)cc(OC)c1O | 55.8* | nt | nt | 7.2 | 16.7 | 9.2
CC(C)Oc1cccc(-c2n[nH]c(=S)n2N=Cc2ccc(O)cc2O)c1 | nt | 2.0 | -1.2 | nt | nt | nt
C/C(CC1CC(C)(C)OC1=O)=N\NC(N)=S (centres undefined) | 4.7 | -1.2 | 5.7 | -1.3 | nt | nt
Cc1ccc2nc(-c3cccc(Br)c3)c(Cc3ccsc3)n2c1 | nt | -3.9 | -9.3 | -6.1 | nt | nt
SMILES | Arr AP2 block | GC-A act | GC-B act | GalR3 antagonist | Arr AP2 CP1 | GST GSH counter
CCCCC(=O)Nc1nc2c(OC)cc([N+](=O)[O-])cc2s1 | 54.9* | 27.6 | 1.7 | -2.1 | -11.6 | -10.2
CCc1ccc(NC(=O)C2CCN(S(=O)(=O)c3c(C)noc3/C=C/N(C)C)CC2)cc1 | 54.7* | 0.2 | 1.7 | -7.0 | 3.9 | -7.6
O=C(CN1C(=O)CCC1=O)Nc1nc(-c2cccs2)cs1 | 5.4 | 10.2 | 3.4 | -0.6 | nt | nt
COc1cccc(C(=O)OCC(=O)c2c(N)n(C)c(=O)n(C)c2=O)c1 | 2.0 | 0.9 | 10.1 | -3.9 | -10.3 | -4.0
CN1CCCCC(NC(=O)c2ccc(C#N)cc2)C1=O (centres undefined) | nt | 0.0 | 1.4 | -3.1 | nt | nt
CCSc1nnc(NC(=O)C2CSC3(C)CCC(=O)N23)s1 (centres undefined) | 60.2* | 1.2 | 0.7 | -3.1 | 0.3 | -4.5
CC(=O)N[C@@H]1[C@@H](O)[C@@H]2OC(c3ccccc3)OC[C@H]2O[C@@H]1N=[N+]=[N-] (some centres undefined) | 56.2* | 2.8 | 2.0 | -11.2 | 11.6 | -3.0
COC(=O)C1=C(C)N(Cc2ccccc2C(F)(F)F)C(=NCc2ccc(C(F)(F)F)cc2)NC1CCc1ccccc1 (centres undefined) | nt | -7.4 | -2.2 | -6.2 | nt | nt
CCSc1ncnc2c1oc1ccccc12 | 2.3 | -3.6 | -6.0 | 2.7 | nt | nt
Cc1ccc2cc(CN(CCCN3CCOCC3)C(=O)NC3CCCCC3)c(=O)[nH]c2c1C | -3.5 | 5.8 | 0.9 | 0.7 | 1.2 | -10.3
O=C1c2ccccc2C(=O)c2c(NCc3cccnc3)cccc21 | 5.5 | 7.9 | -5.2 | -3.5 | nt | nt
CCn1c(=O)n(CC(=O)NCc2ccccc2OC)c(=O)c2ccccc21 | -7.5 | 0.7 | -0.9 | -0.5 | nt | nt
N#Cc1cc(N2CCCCC2)c([N+](=O)[O-])cc1C#N | 3.6 | -5.3 | -10.3 | -1.5 | nt | nt
C/C(=N\NC(=O)c1ccc(CSc2nncn2C)cc1)c1ccc2ccccc2c1 | 55.0* | -1.0 | -9.0 | -2.4 | 3.5 | -2.7
O=C(CCc1ccccc1-c1ccccc1CCNC(=O)c1cccc(F)c1)NCc1ccccc1 | nt | -2.7 | -5.2 | nt | nt | nt
Oc1ccc(-c2nc3ncccn3c2Nc2ccc3c(c2)OCCO3)cc1 | 0.0 | 30.6 | 21.7 | -0.2 | nt | nt
COc1ccc(C2C(C#N)=C(N)SC(N)=C2C#N)cc1OC | 4.0 | -1.8 | 1.6 | -3.0 | nt | nt
CC(=O)OC(COc1ccccc1)Cn1cnc2ccccc21 (centres undefined) | 54.7* | -6.3 | -4.2 | -6.4 | -6.2 | -12.0
CCOC(=O)c1csc(COc2ccccc2Cl)n1 | 8.1 | 9.1 | -5.3 | -5.2 | nt | nt
Nc1[nH]c(C(=O)c2ccc(Br)cc2)c(-c2ccc(Cl)cc2[N+](=O)[O-])c1C(=O)NCCc1c[nH]c2ccccc12 | nt | -12.3 | -8.5 | -7.4 | nt | nt
O=C(NCCN1CCOCC1)c1ccc2c(c1)N(Cc1ccccc1)C(=O)c1ccccc1S2 | 61.9* | 1.1 | -3.0 | -0.6 | 2.1 | 1.3
COC(=O)[C@H](Cc1ccccc1)NC(=O)[C@H]1C[C@@]2(N3CCCC3)c3ccccc3N(C(=O)OC(C)(C)C)[C@H]2N1C(=O)OC(C)(C)C | nt | -4.2 | -4.0 | nt | nt | nt
